Data: ChEMBL document CHEMBL1158781, “Indole alkaloids and other constituents of Rauwolfia serpentina” (J Nat Prod, 2005)
Active and inactive are the calls of the source. The rule behind the calls is not given here.

Assays:
[1] = species on record: Homo sapiens; test: (§1) Inhibition of human recombinant DNA topoisomerase-2
How it was run: (§2)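 Recombinant human topo II (2 units) relaxing supercoiled pUC19 DNA (0.25 µg). Inhibitor added in 10% DMSO; 30 min at 37 °C. Stopped with sarkosyl loading buffer, run on 1% agarose in TAE, EtBr stain, conversion to relaxed form scored under UV.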

[2] = target: T1, DNA topoisomerase 1 (Homo sapiens) (UniProt P11387); test: (§3) Inhibition of human recombinant DNA topoisomerase1
T1 sequence (whole entry): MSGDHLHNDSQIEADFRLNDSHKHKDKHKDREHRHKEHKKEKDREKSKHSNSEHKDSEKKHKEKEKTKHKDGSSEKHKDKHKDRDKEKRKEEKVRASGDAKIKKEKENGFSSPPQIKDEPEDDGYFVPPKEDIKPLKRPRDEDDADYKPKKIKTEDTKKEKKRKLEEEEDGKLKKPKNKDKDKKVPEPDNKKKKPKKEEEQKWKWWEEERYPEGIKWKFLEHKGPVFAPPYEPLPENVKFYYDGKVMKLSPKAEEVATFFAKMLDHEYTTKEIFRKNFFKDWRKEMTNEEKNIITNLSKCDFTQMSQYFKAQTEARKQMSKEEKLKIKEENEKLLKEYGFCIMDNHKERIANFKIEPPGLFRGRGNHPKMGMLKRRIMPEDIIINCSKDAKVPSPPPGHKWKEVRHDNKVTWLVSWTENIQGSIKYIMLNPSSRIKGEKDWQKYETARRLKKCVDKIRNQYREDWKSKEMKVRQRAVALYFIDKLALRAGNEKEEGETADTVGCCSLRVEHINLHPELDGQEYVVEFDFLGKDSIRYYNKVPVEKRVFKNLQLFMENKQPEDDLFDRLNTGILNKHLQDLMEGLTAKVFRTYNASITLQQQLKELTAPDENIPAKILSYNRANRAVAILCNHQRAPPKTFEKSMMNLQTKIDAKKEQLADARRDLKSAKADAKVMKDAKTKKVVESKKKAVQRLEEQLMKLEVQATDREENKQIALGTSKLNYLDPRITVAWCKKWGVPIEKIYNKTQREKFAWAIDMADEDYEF
How it was run: (§4)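 Recombinant human topo I (2 units) relaxing pBR322 DNA (0.25 µg). Buffer: 10 mM Tris-HCl pH 7.9, 1 mM EDTA, 150 mM NaCl, 0.1% BSA, 0.1 mM spermidine, 5% glycerol. Inhibitor added in 10% DMSO; 30 min at 37 °C. Sarkosyl stop, 1% agarose/TAE gel, EtBr stain, relaxed DNA seen under UV.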

[3] = test system: HL-60; test: Cytotoxicity against human HL60 cells by MTT assay; type: functional, cell-based
How it was run: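 HL-60 human promyelocytic leukemia cells grown in RPMI 1640 with 10% FBS, penicillin and streptomycin at 37 °C under 5% CO2. Cells plated at 3 × 10^5 per well with a range of alkaloid concentrations. Compounds supplied as 10 mM PBS stocks and diluted into growth medium just before use. Survival read out by MTT.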

[4] = as §1; how it was run: as §2
[5] = target: T2, DNA topoisomerase 1 (Homo sapiens, UniProt P11387); test: as §3; how it was run: as §4
T2 sequence (P11387 whole entry): T1 sequence (whole entry)

Row | Structure (SMILES) | Activity [1] | Activity [2] | Activity [3] | IC50 [4] [µM] | IC50 [3] [µM] | IC50 [5] [µM]
1 | COC(=O)[C@H]1[C@H]2C[C@@H]3c4[nH]c5cc(OC)ccc5c4CCN3C[C@H]2C[C@@H](OC(=O)/C=C/c2cc(OC)c(OC)c(OC)c2)[C@@H]1OC | inactive | inactive | inactive |  |  | 
2 | COC(=O)[C@H]1[C@H]2C[C@@H]3c4[nH]c5ccccc5c4CCN3C[C@H]2CC(O)[C@@H]1O (stereo partly specified) | inactive | inactive | inactive |  |  | 
3 | COC(=O)[C@H]1[C@H]2C[C@@H]3c4[nH]c5ccccc5c4CCN3C[C@H]2CC[C@@H]1O | inactive | inactive | inactive |  |  | 
4 | CC[C@@]1(O)C(=O)OCc2c1cc1n(c2=O)Cc2cc3ccccc3nc2-1 [CAMPTOTHECIN] |  |  |  | > 1000 | 130 | 
5 | COc1cc([C@@H]2c3cc4c(cc3[C@@H](O[C@@H]3O[C@@H]5CO[C@@H](C)O[C@H]5[C@H](O)[C@H]3O)[C@H]3COC(=O)[C@H]23)OCO4)cc(OC)c1O [ETOPOSIDE] |  |  |  | 40 | 150 | > 1000
6 | O=C(O)[C@H]1[C@H]2C[C@@H]3c4[nH]c5ccccc5c4CCN3C[C@H]2CC[C@@H]1O [ISORAUHIMBINIC ACID] |  |  |  | 175 | 125 | 40
7 | COC(=O)[C@H]1[C@H]2C[C@@H]3c4[nH]c5cc(OC)ccc5c4CCN3C[C@H]2C[C@@H](OC(=O)c2cc(OC)c(OC)c(OC)c2)[C@@H]1OC [RESERPINE] |  |  |  | 20 | 67 | 160
8 | COC(=O)[C@@H]1[C@H]2C[C@H]3c4[nH]c5ccccc5c4CCN3C[C@@H]2CC[C@@H]1O [YOHIMBINE] | inactive | inactive | inactive | 125 | 84 | 30
